Screens deposited in PubChem BioAssay by Johns Hopkins Ion Channel Center.
RGS4 inh – inhibitors of human RGS4; P49798; HEK293 M3R/RGS4 inducible, Fluo-4 calcium flux; stronger effect = higher value; triggered by carbachol at its EC20; B-score at 10 µM; 310,000 tested, 0.45% active; AID 463165;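 active = B-score, a plate-corrected calcium signal, over three deviations above library mean, with baseline fluorescence within five deviations of library mean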;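 note: RGS4 expression induced by doxycycline in cells with stable M3 receptor; B-score is computed from the integrated fluorescence ratio over baseline after carbachol; higher B-score means a larger calcium signal and so more RGS4 inhibition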
Target sequence (P49798 whole entry, looked up): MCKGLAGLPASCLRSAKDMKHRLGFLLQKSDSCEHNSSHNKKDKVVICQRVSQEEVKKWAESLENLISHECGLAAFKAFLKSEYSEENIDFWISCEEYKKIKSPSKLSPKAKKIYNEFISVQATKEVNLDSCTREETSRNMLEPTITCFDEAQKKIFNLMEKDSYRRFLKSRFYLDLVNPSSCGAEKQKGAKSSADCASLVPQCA
MrgX1 ag – activates human MrgX1 receptor signaling; 310,000 tested, 0.44% active; AID 588627; MrgX1-HEK293 cells, Fluo-4 calcium fluorescence, agonist mode; stronger effect = higher value; B-score at 10 µM; Q96LB2;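 active = calcium response B-score plate-corrected fluorescence ratio at least 3 library SD, with starting fluorescence B-score inside 5 SD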
Target sequence (Q96LB2 whole entry, looked up): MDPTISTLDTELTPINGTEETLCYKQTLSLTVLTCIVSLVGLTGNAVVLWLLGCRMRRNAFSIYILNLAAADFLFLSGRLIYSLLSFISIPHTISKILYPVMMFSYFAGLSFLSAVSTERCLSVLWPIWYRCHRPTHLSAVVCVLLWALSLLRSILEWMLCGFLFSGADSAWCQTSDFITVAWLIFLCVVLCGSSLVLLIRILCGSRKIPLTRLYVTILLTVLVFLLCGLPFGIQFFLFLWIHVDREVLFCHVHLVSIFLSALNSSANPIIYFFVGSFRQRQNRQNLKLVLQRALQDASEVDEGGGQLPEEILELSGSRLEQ
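Assay system: MrgX1-expressing HEK293 cells / Amount: fifteen thousand cells per well / Doses: test compound in the initial addition of three / Timing: cells plated overnight, dye loaded 0.5 h 37 °C, 0.5 h room temperature / Technique: kinetic calcium dye fluorescence, Fluo-4 NW / Control set: positive and negative controls per plate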
RGS4 act – RGS4 potentiation or activation. HEK293 M3R/inducible RGS4, carbachol calcium flux Fluo4; stronger effect = lower value. B-score at 10 µM. 310,000 tested, 0.92% active;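 active = B-score of the integrated calcium signal more than 4 SD below the library mean, with starting fluorescence not abnormally high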;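 note: negative B-score means reduced calcium response which marks RGS4 activation or potentiation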
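Test system: HEK293 cells with stable M3R and inducible RGS4; also added: carbachol at ECmax as muscarinic agonist stimulus; schedule: dye loading 30 min 37 °C, buffer rest 30 min RT; technique: kinetic calcium fluorescence imaging with Fluo4-AM dye, 2 µM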
MrgX1 antagonist – blocks BAM8-22 activation of human MrgX1 receptor; Q96LB2; MRGX1-HEK293 calcium flux, Fluo-4, BAM8-22 antagonism; stronger effect = lower value; B-score at 10 µM; 310,000 tested, 1.3% active; AID 588676;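 active = calcium-response B-score plate-corrected more than 3 library SD below zero, starting fluorescence within 5 deviations, no agonist response on first addition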;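 note: peak minus trough fluorescence over baseline after final BAM8-22 challenge near maximal dose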
MrgX1 allo act – human MrgX1 positive allosteric modulation, primary screen; Q96LB2; AID 588675; B-score at 10 µM; MrgX1-HEK293, Fluo-4 calcium flux, FDSS; stronger effect = higher value; 310,000 tested, 0.63% active;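 active = plate-corrected calcium response at least 3 library SD above typical, normal starting fluorescence, not activating the receptor alone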;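 note: compound read alongside a low EC10 to EC30 dose of BAM8-22 agonist; peak minus trough fluorescence over baseline measured at the second addition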
MrgX1 antag conf – confirmation of human MrgX1 receptor antagonists; AID 602420; MrgX1-HEK293, BAM8-22 calcium flux, Fluo-4; stronger effect = lower value; remaining BAM8-22 calcium response % of control (stronger effect = lower value), % at 10 µM; 2,300 tested, 19% active; shares compounds with MrgX1 antagonist;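 active = remaining agonist calcium response no higher than 100% minus 3 SD of agonist-only control wells, with starting fluorescence near control levels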;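 note: agonist BAM8-22 given at a near maximal EC90 to ECmax level; peak minus minimum fluorescence divided by baseline after agonist addition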
HEK293 Ca flux – counter-screen for MrgX1 antagonists: effect in parental HEK293 cells | Fluo-4 calcium fluorescence, FDSS | AID 624111 | 4,000 tested, 2% active | shares compounds with MrgX1 antagonist | fluorescence ratio F(max-min)/F0 at 10 µM;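 active = duplicate-averaged calcium fluorescence ratio at least three times the standard deviation of buffer wells, a nonspecific response in parental cells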
HEK293 Ca counter – MrgX1 allosteric activator counter-screen hit in parental HEK293 cells; parental HEK293 calcium flux, Fluo-4 fluorescence ratio; stronger effect = higher value; 4,000 tested, 0.4% active; shares compounds with MrgX1 antagonist; fluorescence ratio F(max-min)/F0 at 10 µM;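 active = calcium fluorescence ratio, averaged over duplicates, at least 3 SD of the buffer-well ratio, meaning a nonspecific response in receptor-free cells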;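 note: untransfected parental HEK293 lacking MrgX1 used as counterscreen for MrgX1 allosteric activators; fluorescence change taken during the second addition on a kinetic imager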
HEK293 Ca cntr2 – activity in parental HEK293 cells lacking MrgX1 receptor. shares compounds with MrgX1 antagonist. Fluo-4 calcium fluorescence (FDSS); stronger effect = higher value. fluorescence ratio F(max-min)/F0 at 10 µM. 4,000 tested, 8.7% active. AID 624115;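 active = calcium fluorescence ratio at least three times the spread of buffer wells, meaning a non-specific response in parental cells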
Active calls of the source: *; i = inactive; x = no result shown. A selection: hits, their analogues and other compounds. The true share with any hit is near 3.5%.

SMILES	RGS4 inh	MrgX1 ag	RGS4 act	MrgX1 antagonist	MrgX1 allo act	MrgX1 antag conf	HEK293 Ca flux	HEK293 Ca counter	HEK293 Ca cntr2
Cc1ccccc1NC(=S)NCc1ccc2c(c1)cc(C)n2C	i	i	i	-5.3*	i	i	i	i	i
O=C(O)c1cc(-c2ccc(Cl)c(Cl)c2)n(-c2ccccc2)n1	i	i	i	i	i	x	x	x	x
CC(NC(=O)CSc1nnc(-c2cccnc2)n1N)c1ccccc1 (centres undefined)	i	i	i	-4.6*	i	i	i	i	i
O=C(CSc1nnc(NC(=O)c2c(F)cccc2F)s1)Nc1ccc(F)cc1	i	i	i	-6.2*	i	i	i	i	i
Cc1cc(C)c2cc3c(ccn3C3OC[C@H](O)[C@H](O)[C@H]3O)cc2n1 (some centres undefined)	i	i	i	-6.4*	i	i	i	i	i
CCN(c1cccc(C)c1)S(=O)(=O)c1cc2c3c(c1)CCN3C(=O)CC2	i	i	i	-11*	i	77%*	i	i	i
O=C(Nc1ccc(Cl)c(Cl)c1)Nc1ccccc1O	i	i	i	-5.5*	i	i	i	i	i
O=C(O)c1csc(N/N=C/c2ccc(Br)cc2)n1	i	x	i	x	x	x	x	x	x
COc1ccc(Nc2nc(N)nc(CSc3nnc(N)s3)n2)cc1	i	i	i	i	i	x	x	x	x
O=C(Nc1cc(Cl)ccn1)C1(c2ccccc2)CC1(Cl)Cl (centres undefined)	i	i	i	i	i	x	x	x	x
COc1ccccc1CNC(=O)c1ccc(OC(C)C)cc1	i	i	i	i	i	x	x	x	x
c1ccc(Nc2ccccc2Nc2ccccn2)nc1	i	i	i	-4.7*	i	78%*	i	i	i
Cn1c(N)c(C(=O)COC(=O)CSc2ccc(Cl)cc2)c(=O)n(C)c1=O	i	i	i	i	i	x	x	x	x
CSc1ccccc1OCc1cc(C(=O)N2CCC(c3ccncc3)CC2)no1	i	i	i	-6.1*	i	80%*	i	i	i
CCOC(=O)c1c(NC(=O)COC(=O)c2ccc(O)cc2)sc(C(=O)NC)c1C	i	i	i	i	i	x	x	x	x
Cn1c(=O)c(N=O)c(N)n(Cc2ccccc2)c1=S	i	i	i	i	i	x	x	x	x
Cc1ccccc1CN1CCN(S(=O)(=O)c2cccs2)CC1	i	i	i	-4.6*	i	i	i	i	i
O=C(CSc1ccccn1)Nc1ccc(NC(=O)CSc2ccccn2)cc1	i	i	i	i	i	x	x	x	x
CCOC(=O)c1cc([N+](=O)[O-])sc1NC(=O)c1ccc(S(=O)(=O)N2CC3(C)CC2CC(C)(C)C3)cc1 (centres undefined)	i	i	-9.1*	-11*	i	i	0.48*	i	i
COc1ccc(NC(=O)CN(C)C(=O)c2ccc(-c3cccc(C(F)(F)F)c3)o2)cc1	i	i	i	i	i	x	x	x	x
CCn1c(SCC(=O)Nc2cc(C)on2)nc2c1c(=O)n(C)c(=O)n2C	i	i	i	-7*	i	i	i	i	i
O=S(=O)(NC1c2cccc3cccc(c23)C1Sc1ncccn1)c1ccc(Cl)cc1 (centres undefined)	i	i	i	-4.7*	i	i	i	i	i
CCN(CC)S(=O)(=O)c1ccc2c(c1)nc(CCC(=O)Nc1ccccc1Cc1ccccc1)n2CC	i	i	i	i	i	x	x	x	x
CC(=O)Nc1ccc(NC(=O)COC(=O)Cc2c[nH]c3ccccc23)cc1	i	i	i	-6*	i	i	i	i	i
Cc1ccc(S(=O)(=O)N2CCc3c2cc([N+](=O)[O-])cc3[N+](=O)[O-])cc1	i	i	i	i	i	x	x	x	x
SMILES	RGS4 inh	MrgX1 ag	RGS4 act	MrgX1 antagonist	MrgX1 allo act	MrgX1 antag conf	HEK293 Ca flux	HEK293 Ca counter	HEK293 Ca cntr2
COc1ccc(CNCCC(c2ccc(OC(C)C)cc2)C(C)C)cc1OC (centres undefined)	i	i	i	i	i	x	x	x	x
COc1cccc(C(=O)N2CCN(C(=O)c3cccc4ccccc34)CC2)c1OC	i	i	i	-4.9*	i	85%*	i	i	i
CCOC(=O)c1c(S(=O)(=O)NCC(=O)NCc2cccc(C)c2)c(C)n(C)c1C	i	i	i	i	i	x	x	x	x
O=C(Nc1ccccc1)/C(=C/c1ccccc1)c1ccccc1	i	i	i	i	i	x	x	x	x
CC1CCCCC1NC(=O)c1cccc(S(=O)(=O)N2CCN(Cc3ccccc3)CC2)c1 (centres undefined)	i	i	i	-6.1*	i	i	i	i	i
O=c1[nH]c2cc(Br)cnc2nc1/C=C(\O)c1ccc(F)cc1	i	i	i	-7*	i	75%*	i	i	i
CC(=O)NCCc1ccc(S(=O)(=O)NC2OC(=O)c3ccccc32)cc1 (centres undefined)	i	i	i	-4.8*	i	i	i	i	i
Cc1nnc(NC(=O)CSc2ccc(-c3cccnc3)nn2)s1	i	i	i	-5.6*	i	i	i	i	i
COc1ccc(C2CC(C(F)(F)F)n3nc(CO)c(Cl)c3N2)cc1OC (centres undefined)	i	i	i	i	i	x	x	x	x
O=C(O)CCNC(=O)C12CC3CC(CC(C3)C1)C2	i	i	i	-8.1*	i	i	i	i	i
CCOC(=O)CSc1nc2ccc(N)cc2s1	i	i	i	i	i	x	x	x	x
Cc1ccccc1NC(=O)CCN1CCN(Cc2ccccc2)CC1	i	i	i	i	i	x	x	x	x
O=C(CCSc1ccccc1)NC(=O)COC(=O)C1CCCCC1	i	i	i	-4.6*	i	i	i	i	i
CCOc1ccc(N(CC(=O)NC2CCCC2)S(=O)(=O)c2c(C)noc2C)cc1	i	i	i	-4.8*	i	65%*	i	i	i
